Results published in PMC7909006 (Clinical cancer research : an official journal of the …, 2020).

Experiments:
[1] = adult patients; cited from earlier work
[2] = test system: PBMC; test: Flow cytometric analysis of PBMC and lymphocyte subset analysis; type: in vivo, human
[3] = non-human primate model, nontumor setting; cited from earlier work
[4] = Phase I safety and tolerability: adverse events; type: in vivo
[5] = test system: serum cytokines (IL-10, IL-12p70, IL-6, MCP-1, M-CSF); test: Pharmacodynamics: serum cytokine analysis, fold change from Day 1; type: in vivo, human
[6] = Population PK modeling; design: species or system human; conditions: for RP2D based on body weight (population PK): exposure matched to adults receiving 800 mg daily
How it was run: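 Nonlinear mixed-effects model: two compartments, sequential zero- and first-order absorption with lag time, linear elimination, and body weight as an allometric covariate on disposition parameters. Final-model estimates were used to simulate doses for ages 6–18 years that match steady-state exposure in adult TGCT patients given 800 mg daily.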

[7] = Plasma pharmacokinetics, noncompartmental analysis; type: in vivo, human
How it was run: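 Oral dosing once daily, BSA-based at 400, 600 or 800 mg/m2, rolling-six escalation. Peripheral blood sampled on C1 day 1 before dosing and at 0.5–24 h after, on day 15 before dosing and at 1–6 h after, and before dosing on day 16. Plasma assayed by validated LC-MS/MS (LLOQ 10 nmol/L). Cmax, Tmax, AUC and CL/F derived by noncompartmental analysis.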

[8] = test system: peripheral blood immune cells; test: Pharmacodynamics: fold change in peripheral blood; type: in vivo, human; conditions: for Absolute Immature Granulocyte, Med. Fold Change (95% CI) from Day 1 / Immature granulocytes, Med. Fold Change (95% CI) from Day 1: N=9
How it was run: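 Complete blood counts, including absolute monocyte count, were taken as safety labs before treatment, mid-C1, before C2–C9, then every other cycle and at end of therapy. Patients took the oral agent once daily on a continuous 28-day cycle, dosed by BSA at 400, 600 or 800 mg/m2.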

Structure (SMILES): FC(F)(F)c1ccc(CNc2ccc(Cc3c[nH]c4ncc(Cl)cc34)cn2)cn1 [Pexidartinib]
- Liver toxicity in adult trials [1]: idiosyncratic, serious (grade 4–5) liver toxicity was observed in a small subset of patients
- Change in CD14dimCD16+ nonclassical, pro-inflammatory monocytes ([2]; C1): No significant changes
- CD11b+ cells in PBMC, median fold change (95% CI) ([2]; C1 days 6–8, flow cytometry): 0.47 (0.21, 1.31)
- Change in peripheral blood lymphocyte subset analysis ([2]; during C1): no notable changes
- Drug levels in the cerebral spinal fluid [3]: low but detectable levels
- Recommended phase II dose (RP2D), BSA based ([4]; human, in vivo, 28 days): 800 mg/m^2/day
- Dose-limiting toxicities (DLT) ([4]; in vivo): No DLTs
- Tolerability ([4]; in vivo, po): well tolerated
- Maximum tolerated dose (MTD) ([4]; up to 800 mg/m^2/dose): not reached
- IL-6 serum, Med. Fold Change (95% CI) from Day 1 ([5]; 14–15 Days from C1, N=12): 0.91 (0.78, 1.34)
- IL-10 serum, Med. Fold Change (95% CI) from Day 1 ([5]; 14–15 Days from C1, N=12): 1.25 (1.11, 1.44)
- IL-12p70 serum, Med. Fold Change (95% CI) from Day 1 ([5]; 14–15 Days from C1, N=12): 0.92 (0.80, 1.25)
- M-CSF serum, Med. Fold Change (95% CI) from Day 1 ([5]; 14–15 Days from C1, N=12): 3.70 (2.31, 5.24)
- MCP-1 serum, Med. Fold Change (95% CI) from Day 1 ([5]; 14–15 Days from C1, N=12): 1.28 (1.01, 1.56)
- IL-6 serum, Med. Fold Change (95% CI) from Day 1 ([5]; 27–29 Days from C1, N=8): 0.98 (0.64, 2.39)
- IL-10 serum, Med. Fold Change (95% CI) from Day 1 ([5]; 27–29 Days from C1, N=8): 1.22 (0.81, 1.30)
- IL-12p70 serum, Med. Fold Change (95% CI) from Day 1 ([5]; 27–29 Days from C1, N=8): 0.86 (0.66, 1.05)
- M-CSF serum, Med. Fold Change (95% CI) from Day 1 ([5]; 27–29 Days from C1, N=8): 4.52 (2.40, 13.3)
- MCP-1 serum, Med. Fold Change (95% CI) from Day 1 ([5]; 27–29 Days from C1, N=8): 1.27 (1.11, 1.54)
- Target inhibition (CSF1 levels elevated, AMC levels decreased) ([5]; 400, 600, 800 mg/m^2 DLs): seen at all DLs
- RP2D based on body weight (population PK) ([6]; body weight < 30 kg): 400 mg daily
- RP2D based on body weight (population PK) ([6]; body weight ≥ 30 & < 40 kg): 600 mg daily
- RP2D based on body weight (population PK) ([6]; body weight ≥ 40 kg): 800 mg daily
- AUC ([6]; human, plasma, oral, 800 mg, Steady-state AUC, 5th to 95th percentile, adult TGCT patients receiving 800 mg daily): 96 to 255 µg·h/mL
- AUC0–24 dependence on dose ([7]; DL1 to DL3): rose with increasing dose
- Cmax dependence on dose ([7]; DL1 to DL3): rose with increasing dose
- Accumulation ratio, median ([7]; day 15 vs day 1, DL3 (n=3)): 1.22
- Clearance from concentration x time curves ([7]; first day of dosing): slow clearance
- PK dose linearity ([7]; over three DLs): linear
- Absolute Immature Granulocyte, Med. Fold Change (95% CI) from Day 1 ([8]; 6–8 Days from C1): 0.50 (0.10, 1.00)
- Immature granulocytes, Med. Fold Change (95% CI) from Day 1 ([8]; 6–8 Days from C1): 0.50 (0.08, 0.67)
- Absolute Eosinophil Count, Med. Fold Change (95% CI) from Day 1 ([8]; 6–8 Days from C1, N=10): 0.76 (0.50, 1.07)
- Eosinophils %, Med. Fold Change (95% CI) from Day 1 ([8]; 6–8 Days from C1, N=10): 0.78 (0.55, 1.04)
- Absolute Basophil Count, Med. Fold Change (95% CI) from Day 1 ([8]; 6–8 Days from C1, N=12): 0.92 (0.50, 1.00)
- Basophils %, Med. Fold Change (95% CI) from Day 1 ([8]; 6–8 Days from C1, N=12): 0.95 (0.50, 1.13)
- Absolute Lymphocyte Count, Med. Fold Change (95% CI) from Day 1 ([8]; 6–8 Days from C1, N=13): 0.97 (0.68, 1.20)
- Absolute Monocyte Count, Med. Fold Change (95% CI) from Day 1 ([8]; 6–8 Days from C1, N=13): 0.58 (0.35, 0.81)
- Absolute Neutrophil Count, Med. Fold Change (95% CI) from Day 1 ([8]; 6–8 Days from C1, N=13): 0.90 (0.77, 1.26)
- Hemoglobin (Hgb), Med. Fold Change (95% CI) from Day 1 ([8]; 6–8 Days from C1, N=13): 1.03 (0.97, 1.08)
- Lymphocytes %, Med. Fold Change (95% CI) from Day 1 ([8]; 6–8 Days from C1, N=13): 0.96 (0.81, 1.29)
- Monocytes %, Med. Fold Change (95% CI) from Day 1 ([8]; 6–8 Days from C1, N=13): 0.60 (0.40, 0.87)
- Neutrophils % + bands, Med. Fold Change (95% CI) from Day 1 ([8]; 6–8 Days from C1, N=13): 1.08 (0.96, 1.13)
- Platelet Count, Med. Fold Change (95% CI) from Day 1 ([8]; 6–8 Days from C1, N=13): 1.10 (0.84, 1.17)
- White blood cell (WBC), Med. Fold Change (95% CI) from Day 1 ([8]; 6–8 Days from C1, N=13): 0.89 (0.78, 1.07)
- Absolute Immature Granulocyte, Med. Fold Change (95% CI) from Day 1 ([8]; 14–16 Days from C1): 0.50 (0.19, 1.00)
- Immature granulocytes, Med. Fold Change (95% CI) from Day 1 ([8]; 14–16 Days from C1): 0.46 (0.30, 0.67)
- Absolute Basophil Count, Med. Fold Change (95% CI) from Day 1 ([8]; 14–16 Days from C1, N=11): 0.67 (0.50, 1.00)
- Absolute Eosinophil Count, Med. Fold Change (95% CI) from Day 1 ([8]; 14–16 Days from C1, N=11): 1.00 (0.81, 1.27)
- Basophils %, Med. Fold Change (95% CI) from Day 1 ([8]; 14–16 Days from C1, N=11): 0.83 (0.50, 1.13)
- Eosinophils %, Med. Fold Change (95% CI) from Day 1 ([8]; 14–16 Days from C1, N=11): 0.97 (0.92, 1.53)
- Absolute Lymphocyte Count, Med. Fold Change (95% CI) from Day 1 ([8]; 14–16 Days from C1, N=13): 0.88 (0.73, 1.03)
- Absolute Monocyte Count, Med. Fold Change (95% CI) from Day 1 ([8]; 14–16 Days from C1, N=13): 0.56 (0.40, 0.89)
- Absolute Neutrophil Count, Med. Fold Change (95% CI) from Day 1 ([8]; 14–16 Days from C1, N=13): 0.96 (0.64, 1.15)
- Hemoglobin (Hgb), Med. Fold Change (95% CI) from Day 1 ([8]; 14–16 Days from C1, N=13): 0.97 (0.91, 1.00)
- Lymphocytes %, Med. Fold Change (95% CI) from Day 1 ([8]; 14–16 Days from C1, N=13): 0.92 (0.87, 1.25)
- Monocytes %, Med. Fold Change (95% CI) from Day 1 ([8]; 14–16 Days from C1, N=13): 0.67 (0.52, 0.89)
